From ChEMBL document CHEMBL4118021, “Studies of TAK1-centered polypharmacology with novel covalent TAK1 inhibitors” (Bioorg Med Chem, 2017)
Active and inactive are the calls of the source. The rule behind the calls is not given here.

Key:
[1] = molecular target: Vascular endothelial growth factor receptor 1 (Homo sapiens) (UniProt P17948); assay: Inhibition of human FLT1 (781 to 1239 residues) expressed in bacterial expression system assessed as enzyme activity at 1 uM by KINOMEScan assay relative to control; design: scale not given: the % may be the effect or the level left
Vascular endothelial growth factor receptor 1 (Homo sapiens), sequence (P17948 whole entry, the tested form may be a part): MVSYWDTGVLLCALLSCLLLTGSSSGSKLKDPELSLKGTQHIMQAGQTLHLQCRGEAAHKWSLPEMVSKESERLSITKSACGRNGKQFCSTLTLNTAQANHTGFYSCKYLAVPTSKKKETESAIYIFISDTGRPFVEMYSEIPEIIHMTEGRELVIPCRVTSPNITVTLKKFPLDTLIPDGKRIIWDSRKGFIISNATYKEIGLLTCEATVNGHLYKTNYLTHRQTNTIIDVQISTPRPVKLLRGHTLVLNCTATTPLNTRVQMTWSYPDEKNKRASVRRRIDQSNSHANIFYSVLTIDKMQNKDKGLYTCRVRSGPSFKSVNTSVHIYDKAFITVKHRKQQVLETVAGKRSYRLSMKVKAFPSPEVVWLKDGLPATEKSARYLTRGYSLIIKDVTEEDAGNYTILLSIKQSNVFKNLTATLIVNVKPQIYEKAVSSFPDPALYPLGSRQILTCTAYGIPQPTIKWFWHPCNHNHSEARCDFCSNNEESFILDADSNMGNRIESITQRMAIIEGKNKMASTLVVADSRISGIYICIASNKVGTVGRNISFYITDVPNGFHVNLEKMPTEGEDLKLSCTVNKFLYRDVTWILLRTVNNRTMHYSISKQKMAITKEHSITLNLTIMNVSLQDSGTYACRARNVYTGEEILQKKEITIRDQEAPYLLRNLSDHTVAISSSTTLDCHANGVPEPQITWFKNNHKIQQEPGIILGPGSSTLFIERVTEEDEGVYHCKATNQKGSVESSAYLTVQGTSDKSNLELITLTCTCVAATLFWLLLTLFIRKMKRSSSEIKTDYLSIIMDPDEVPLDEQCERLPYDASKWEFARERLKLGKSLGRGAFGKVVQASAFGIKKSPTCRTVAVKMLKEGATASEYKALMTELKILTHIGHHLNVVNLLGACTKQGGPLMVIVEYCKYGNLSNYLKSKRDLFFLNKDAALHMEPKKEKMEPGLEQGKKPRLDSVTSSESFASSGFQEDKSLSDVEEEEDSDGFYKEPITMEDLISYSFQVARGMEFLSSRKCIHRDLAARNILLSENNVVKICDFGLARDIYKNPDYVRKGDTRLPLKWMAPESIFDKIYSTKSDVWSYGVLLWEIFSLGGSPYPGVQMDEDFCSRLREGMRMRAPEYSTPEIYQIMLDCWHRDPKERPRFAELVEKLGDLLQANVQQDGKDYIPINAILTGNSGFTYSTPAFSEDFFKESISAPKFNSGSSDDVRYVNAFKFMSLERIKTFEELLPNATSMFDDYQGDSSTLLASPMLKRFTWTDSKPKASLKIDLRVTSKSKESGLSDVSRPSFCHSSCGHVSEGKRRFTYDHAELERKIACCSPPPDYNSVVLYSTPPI
How it was run: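 In vitro ATP-site competition binding assay across a panel of 456 kinases, with compound tested at 1 and 10 μM.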

[2] = molecular target: Dual specificity mitogen-activated protein kinase kinase 2 (Homo sapiens) (UniProt P36507); assay: Inhibition of full length human MEK2 (1 to 400 residues) expressed in mammalian expression system assessed as enzyme activity at 10 uM by KINOMEScan assay relative to control; design: scale not given: the % may be the effect or the level left
How it was run: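 In vitro ATP-site competition binding assay (KinomeScan) across a panel of 456 kinases. Compound was tested at 1 and 10 μM. The read-out is the binding inhibition score relative to control.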

[3] = molecular target: Protein kinase C iota (Homo sapiens) (UniProt P41743); assay: Inhibition of PKCi in human SKCO1 cells at 1 uM after 4 hrs using biotin labeled DLKLDNVLLDSEGHIK probe by mass-spectrometric analysis relative to control
[4] = molecular target: Medium-chain specific acyl-CoA dehydrogenase, mitochondrial (Homo sapiens) (UniProt P11310); assay: Binding affinity to ACADM in human NCI-H23 cells at 1 uM by mass spectrometry based pull down assay; type: cell-based
How it was run: (§1)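 NCI-H23 or NCI-H358 cells were grown and lysed. Lysates were incubated overnight at 4 °C with 1 μM biotinylated covalent probe or DMSO, then pulled down on streptavidin beads. Proteins were run on polyacrylamide gels and stained with Coomassie. Bands were excised, digested and identified by mass spectrometry.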

[5] = molecular target: Signal recognition particle 19 kDa protein (Homo sapiens) (UniProt P09132); assay: Binding affinity to SRP19 in human NCI-H23 cells at 1 uM by mass spectrometry based pull down assay; type: cell-based
Signal recognition particle 19 kDa protein (Homo sapiens), sequence (P09132 whole entry): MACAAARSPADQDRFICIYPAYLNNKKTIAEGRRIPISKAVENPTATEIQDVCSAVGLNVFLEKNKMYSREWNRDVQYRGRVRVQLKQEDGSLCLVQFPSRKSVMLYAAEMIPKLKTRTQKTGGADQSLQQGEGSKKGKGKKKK

[6] = molecular target: Serine/threonine-protein kinase WNK1 (Homo sapiens) (UniProt Q9H4A3); assay: Binding affinity to WNK1 in human NCI-H23 cells at 1 uM by mass spectrometry based pull down assay; type: cell-based
[7] = molecular target: U5 small nuclear ribonucleoprotein 200 kDa helicase (Homo sapiens) (UniProt O75643); assay: Binding affinity to SNRNP200 in human NCI-H23 cells at 1 uM by mass spectrometry based pull down assay; type: cell-based
[8] = molecular target: Proteasome subunit beta type-6 (Homo sapiens) (UniProt P28072); assay: Binding affinity to PSMB6 in human NCI-H23 cells at 1 uM by mass spectrometry based pull down assay; type: cell-based
Proteasome subunit beta type-6 (Homo sapiens), sequence (P28072 whole entry): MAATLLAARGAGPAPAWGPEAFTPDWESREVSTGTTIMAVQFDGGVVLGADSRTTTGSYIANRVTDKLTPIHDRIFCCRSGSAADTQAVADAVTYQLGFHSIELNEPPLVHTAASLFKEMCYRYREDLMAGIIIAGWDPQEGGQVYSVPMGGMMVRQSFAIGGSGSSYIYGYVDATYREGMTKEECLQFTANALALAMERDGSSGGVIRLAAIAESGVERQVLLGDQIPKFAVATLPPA

[9] = molecular target: Cancer-related nucleoside-triphosphatase (Homo sapiens) (UniProt Q9BSD7); assay: Binding affinity to NTPCR in human NCI-H23 cells at 1 uM by mass spectrometry based pull down assay; type: cell-based
Cancer-related nucleoside-triphosphatase (Homo sapiens), sequence (Q9BSD7 whole entry): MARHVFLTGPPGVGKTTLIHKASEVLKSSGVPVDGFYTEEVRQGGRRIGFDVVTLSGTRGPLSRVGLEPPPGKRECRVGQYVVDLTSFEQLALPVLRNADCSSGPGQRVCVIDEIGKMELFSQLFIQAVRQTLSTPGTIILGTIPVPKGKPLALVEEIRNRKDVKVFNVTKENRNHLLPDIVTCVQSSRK

[10] = molecular target: Acidic leucine-rich nuclear phosphoprotein 32 family member B (Homo sapiens) (UniProt Q92688); assay: Binding affinity to ANP32B in human NCI-H23 cells at 1 uM by mass spectrometry based pull down assay; type: cell-based
[11] = molecular target: AP2-associated protein kinase 1 (Homo sapiens) (UniProt Q2M2I8); assay: Binding affinity to AAK1 in human NCI-H23 cells at 1 uM by mass spectrometry based pull down assay; type: cell-based; how it was run: as §1
AP2-associated protein kinase 1 (Homo sapiens), sequence (Q2M2I8 whole entry, looked up): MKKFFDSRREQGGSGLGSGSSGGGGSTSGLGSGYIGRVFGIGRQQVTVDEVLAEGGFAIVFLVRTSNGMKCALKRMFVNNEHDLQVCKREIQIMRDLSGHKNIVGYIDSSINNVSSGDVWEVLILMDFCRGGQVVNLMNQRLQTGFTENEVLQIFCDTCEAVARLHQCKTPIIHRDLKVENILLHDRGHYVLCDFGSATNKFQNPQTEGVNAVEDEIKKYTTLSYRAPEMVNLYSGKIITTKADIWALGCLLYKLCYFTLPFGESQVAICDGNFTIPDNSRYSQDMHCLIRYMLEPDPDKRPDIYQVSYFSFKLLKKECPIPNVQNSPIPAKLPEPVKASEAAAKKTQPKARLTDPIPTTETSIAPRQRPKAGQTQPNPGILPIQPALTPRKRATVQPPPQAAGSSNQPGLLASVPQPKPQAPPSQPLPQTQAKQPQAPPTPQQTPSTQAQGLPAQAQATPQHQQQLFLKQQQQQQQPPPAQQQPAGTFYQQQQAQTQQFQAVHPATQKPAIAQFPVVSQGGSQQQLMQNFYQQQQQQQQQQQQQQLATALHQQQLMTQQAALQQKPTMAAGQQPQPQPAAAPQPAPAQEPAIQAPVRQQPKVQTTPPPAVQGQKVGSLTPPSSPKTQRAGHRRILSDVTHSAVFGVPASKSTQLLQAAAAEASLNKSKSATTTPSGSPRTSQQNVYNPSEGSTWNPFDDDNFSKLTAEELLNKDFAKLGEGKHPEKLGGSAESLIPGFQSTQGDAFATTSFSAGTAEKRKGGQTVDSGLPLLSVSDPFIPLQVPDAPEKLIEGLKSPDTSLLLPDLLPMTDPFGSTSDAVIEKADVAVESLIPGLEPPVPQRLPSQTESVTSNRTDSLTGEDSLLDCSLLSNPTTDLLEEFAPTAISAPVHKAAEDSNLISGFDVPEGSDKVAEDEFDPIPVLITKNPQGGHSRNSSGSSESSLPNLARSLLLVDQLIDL

[12] = molecular target: Aurora kinase B (Homo sapiens) (UniProt Q96GD4); assay: Binding affinity to AURKB in human NCI-H23 cells at 1 uM by mass spectrometry based pull down assay; type: cell-based
[13] = molecular target: T1, 80S Ribosome (Homo sapiens) (UniProt P08865+P42677+P62753+P15880+P23396+P61247+P62701+P22090+P46782+P62081+P62241+P46781+P46783+P62280+P25398+P62277+P62263+P62841+P62244+P62249+P08708+P62269+P39019+P60866+P63220+P62266+P62847+P62851+P62854+P62979+P62857+P62273+P62861+P39023+P36578+P46777+Q02878+P18124+P62424+P62917+P32969+P27635+P62906+P62913+P30050+P26373+P40429+P50914+P61313+P18621+Q07020+Q02543+P84098+P46778+P35268+P62829+P62750+P83731+P61254+P61353+P46776+P46779+P47914+P62888+P62899+P62910+P49207+P42766+P18077+Q9Y3U8+P83881+P61927+P61513+P63173+P62891+P62945+P05388+P05386); assay: Binding affinity to RPL23A in human NCI-H358 cells at 1 uM by mass spectrometry based pull down assay; type: cell-based
[14] = molecular target: DnaJ homolog subfamily B member 6 (Homo sapiens) (UniProt O75190); assay: Binding affinity to DNAJB6 in human NCI-H358 cells at 1 uM by mass spectrometry based pull down assay; type: cell-based
DnaJ homolog subfamily B member 6 (Homo sapiens), sequence (O75190 whole entry): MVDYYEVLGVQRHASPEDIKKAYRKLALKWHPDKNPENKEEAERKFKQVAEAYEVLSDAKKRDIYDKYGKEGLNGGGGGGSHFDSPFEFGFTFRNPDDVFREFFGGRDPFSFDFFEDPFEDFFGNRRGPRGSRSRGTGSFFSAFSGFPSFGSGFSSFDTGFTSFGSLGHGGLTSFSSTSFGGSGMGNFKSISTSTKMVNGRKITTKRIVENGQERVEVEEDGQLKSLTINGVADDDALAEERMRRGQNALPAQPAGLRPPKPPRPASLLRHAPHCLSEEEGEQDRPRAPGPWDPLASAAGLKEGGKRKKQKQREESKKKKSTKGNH

[15] = molecular target: Adenylyltransferase and sulfurtransferase MOCS3 (Homo sapiens) (UniProt O95396); assay: Binding affinity to MOCS3 in human NCI-H358 cells at 1 uM by mass spectrometry based pull down assay; type: cell-based
Adenylyltransferase and sulfurtransferase MOCS3 (Homo sapiens), sequence (O95396 whole entry): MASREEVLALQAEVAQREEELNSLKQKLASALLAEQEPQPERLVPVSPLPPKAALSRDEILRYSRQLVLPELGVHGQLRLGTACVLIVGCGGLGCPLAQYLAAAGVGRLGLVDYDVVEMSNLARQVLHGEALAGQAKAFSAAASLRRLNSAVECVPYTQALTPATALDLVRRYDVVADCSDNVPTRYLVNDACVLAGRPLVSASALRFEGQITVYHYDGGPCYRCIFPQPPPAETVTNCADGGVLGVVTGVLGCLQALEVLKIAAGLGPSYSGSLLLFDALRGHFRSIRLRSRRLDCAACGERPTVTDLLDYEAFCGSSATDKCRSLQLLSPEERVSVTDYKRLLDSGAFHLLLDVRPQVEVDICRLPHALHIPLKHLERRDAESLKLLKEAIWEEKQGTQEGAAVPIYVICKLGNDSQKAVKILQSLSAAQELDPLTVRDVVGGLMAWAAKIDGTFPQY

[16] = molecular target: Phosphatidylinositol 3-kinase catalytic subunit type 3 (Homo sapiens) (UniProt Q8NEB9); assay: Binding affinity to PIK3C3 in human NCI-H358 cells at 1 uM by mass spectrometry based pull down assay; type: cell-based
[17] = molecular target: Lactoylglutathione lyase (Homo sapiens) (UniProt Q04760); assay: Binding affinity to GLO1 in human NCI-H358 cells at 1 uM by mass spectrometry based pull down assay; type: cell-based
Lactoylglutathione lyase (Homo sapiens), sequence (Q04760 2-184 limits assumed): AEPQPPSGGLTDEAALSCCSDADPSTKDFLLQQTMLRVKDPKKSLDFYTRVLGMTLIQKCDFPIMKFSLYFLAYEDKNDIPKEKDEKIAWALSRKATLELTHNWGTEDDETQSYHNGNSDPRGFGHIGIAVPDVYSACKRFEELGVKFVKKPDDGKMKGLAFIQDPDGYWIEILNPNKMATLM

[18] = molecular target: Ras-related protein Rab-22A (Homo sapiens) (UniProt Q9UL26); assay: Binding affinity to RAB22A in human NCI-H358 cells at 1 uM by mass spectrometry based pull down assay; type: cell-based
Ras-related protein Rab-22A (Homo sapiens), sequence (Q9UL26 whole entry): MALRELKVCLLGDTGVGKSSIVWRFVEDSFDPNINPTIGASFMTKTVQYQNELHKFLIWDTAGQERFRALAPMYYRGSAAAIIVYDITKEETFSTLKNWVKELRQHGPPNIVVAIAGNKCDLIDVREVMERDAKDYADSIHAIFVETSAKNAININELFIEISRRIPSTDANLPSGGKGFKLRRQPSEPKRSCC

[19] = molecular target: Protein SET (Homo sapiens) (UniProt Q01105); assay: Binding affinity to SET in human NCI-H358 cells at 1 uM by mass spectrometry based pull down assay; type: cell-based
Protein SET (Homo sapiens), sequence (Q01105 whole entry): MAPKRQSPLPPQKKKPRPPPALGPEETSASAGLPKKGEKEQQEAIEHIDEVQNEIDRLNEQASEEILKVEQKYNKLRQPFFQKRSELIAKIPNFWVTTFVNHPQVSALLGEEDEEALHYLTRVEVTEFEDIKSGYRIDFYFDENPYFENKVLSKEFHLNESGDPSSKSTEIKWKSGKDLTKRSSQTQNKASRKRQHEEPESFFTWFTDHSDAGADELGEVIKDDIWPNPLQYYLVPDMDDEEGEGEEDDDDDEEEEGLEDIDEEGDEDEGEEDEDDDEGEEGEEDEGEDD

[20] = molecular target: Constitutive coactivator of PPAR-gamma-like protein 1 (Homo sapiens) (UniProt Q9NZB2); assay: Binding affinity to FAM120A in human NCI-H358 cells at 1 uM by mass spectrometry based pull down assay; type: cell-based
[21] = molecular target: T1, 80S Ribosome (Homo sapiens); assay: Binding affinity to RPL19 in human NCI-H358 cells at 1 uM by mass spectrometry based pull down assay; type: cell-based
[22] = molecular target: Mitochondrial import inner membrane translocase subunit TIM50 (Homo sapiens) (UniProt Q3ZCQ8); assay: Binding affinity to TIMM50 in human NCI-H358 cells at 1 uM by mass spectrometry based pull down assay; type: cell-based
[23] = molecular target: T1, 80S Ribosome (Homo sapiens); assay: Binding affinity to RPS9 in human NCI-H358 cells at 1 uM by mass spectrometry based pull down assay; type: cell-based
[24] = molecular target: Protein disulfide-isomerase (Homo sapiens) (UniProt P07237); assay: Binding affinity to P4HB in human NCI-H358 cells at 1 uM by mass spectrometry based pull down assay; type: cell-based
[25] = molecular target: Tubulin beta-2A chain (Homo sapiens) (UniProt Q13885); assay: Binding affinity to TUBB2A in human NCI-H358 cells at 1 uM by mass spectrometry based pull down assay; type: cell-based
Tubulin beta-2A chain (Homo sapiens), sequence (Q13885 whole entry): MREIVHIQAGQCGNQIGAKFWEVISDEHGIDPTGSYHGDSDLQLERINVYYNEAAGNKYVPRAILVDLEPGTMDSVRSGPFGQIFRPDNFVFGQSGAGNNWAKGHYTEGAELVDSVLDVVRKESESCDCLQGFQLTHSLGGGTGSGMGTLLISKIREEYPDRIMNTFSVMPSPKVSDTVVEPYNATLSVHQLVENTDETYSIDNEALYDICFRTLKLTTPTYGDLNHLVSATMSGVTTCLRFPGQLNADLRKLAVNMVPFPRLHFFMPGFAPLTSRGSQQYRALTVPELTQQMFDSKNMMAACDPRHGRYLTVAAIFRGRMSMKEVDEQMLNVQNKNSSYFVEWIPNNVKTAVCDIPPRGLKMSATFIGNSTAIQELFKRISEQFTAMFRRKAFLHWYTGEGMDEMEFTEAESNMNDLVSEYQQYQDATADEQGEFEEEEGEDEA

## COc1cc(O)c2c(c1)/C=C/C[C@H](O)[C@H](O)C(=O)/C=C\C[C@H](C)OC2=O
[1]
  Activity: 16%
[2]
  Activity: 0.05%

## C=CC(=O)Nc1ccccc1Nc1nc(Nc2ccc(N3CCN(C)CC3)cc2)ncc1Cl
[3]
  inhibition: -5.7%

## C=CC(=O)Nc1ccccc1Nc1nc(Nc2ccc(N3CCN(CCOCCOCCOCCNC(=O)CCCC[C@@H]4SC[C@@H]5NC(=O)N[C@@H]54)CC3)cc2)ncc1Cl
[4]
  Activity: Active
[5]
  Activity: Active
[6]
  Activity: Active
[7]
  Activity: Active
[8]
  Activity: Active
[9]
  Activity: Active
[10]
  Activity: Active
[11]
  Activity: Active
[12]
  Activity: Active
[13]
  Activity: Active
[14]
  Activity: Active
[15]
  Activity: Active
[16]
  Activity: Active
[17]
  Activity: Active
[18]
  Activity: Active
[19]
  Activity: Active
[20]
  Activity: Active
[21]
  Activity: Active
[22]
  Activity: Active
[23]
  Activity: Active
[24]
  Activity: Active
[25]
  Activity: Active
